Results from different studies.
Each line is one published result; the experiments were not run side by side.
Target: Casein kinase I isoform epsilon (CSNK1E, Homo sapiens, UniProt P49674)

SMILES | observed | mode | method | concentration | measurement | value
CCCS(=O)(=O)Nc1ccc(F)c(C(=O)c2c[nH]c3ncc(-c4ccc(Cl)cc4)cc23)c1F | enzyme activity | inhibitor | – | 1 µM | inhibition | < 10%
O=C1NC(=O)c2cc(Nc3ccc(F)cc3)c(Nc3ccc(F)cc3)cc21 | enzyme activity | inhibitor | – | 0.5 µM | remaining activity | 98%
CC/C(=N\NC(=O)NCc1cccc(O)c1)c1ccc(O)c(C)c1O | enzyme activity | inhibitor | – | 0.1 µM | inhibition | 3.6%
CN(C)C(=O)Cn1cc(-c2nc(C3(c4ccc(-c5cnc(N)nc5)cc4)CC3)no2)cn1 | cell-free assay | – | competition with immobilised ligand | 1 µM | remaining binding | 100%
Cc1ccc(C(=O)Nc2ccc(CN3CCN(C)CC3)c(C(F)(F)F)c2)cc1C#Cc1cnc2cccnn12 | enzyme activity | inhibitor | – | 23.5 nM | remaining activity | 88%
Cn1c2c(c3ccc(Cl)c(Cl)c31)C(C#N)C(C)(C)NC2=O (stereo not shown) | thermal stability | – | DSF | 10 µM | ΔTm | 1.3 °C
COc1cc2ncnc(Nc3ccc(F)c(Cl)c3)c2cc1OCCCN1CCOCC1 | enzyme activity | – | – | 0.5 µM | remaining activity | 106%
Cn1c2c(c3ccc(Cl)c(Cl)c31)C(C#N)C1(CCOCC1)NC2=O (stereo not shown) | thermal stability | – | DSF | 10 µM | ΔTm | 0.4 °C
COc1cc2ncnc(Nc3ccc(Oc4ccccc4)c(C)c3C)c2cc1OC | enzyme activity | inhibitor | – | 1 µM | inhibition | 0%
CC(C)(C)c1nc2c(s1)c1nc(N)ncc1c1ccc(NS(=O)(=O)c3c(F)cccc3F)c(F)c12 | enzyme activity | inhibitor | radiometric | 1 µM | remaining activity | 84%
CN(C)CC#Cc1ccc(OCCCc2sc(N3CCc4cccc(C(=O)Nc5nc6ccccc6s5)c4C3)nc2C(=O)O)c(F)c1 | cell-free assay | – | competition with immobilised ligand | 1 µM | remaining binding | 86%
Cn1c2c(c3ccccc31)C(C#N)C(C)(C)NC2=O (stereo not shown) | thermal stability | – | DSF | 10 µM | ΔTm | 0.8 °C
COc1cc2c(N3CCN(C(=O)Nc4ccc(OC(C)C)cc4)CC3)ncnc2cc1OCCCN1CCCCC1 | cell-free assay | – | – | 0.5 µM | remaining signal | 99.1%
O=C(Nc1cccnn1)N1CC(C/C=C/c2cncc(Oc3ccc(C(F)(F)F)cn3)n2)C1 | cell-free assay | – | competition with immobilised ligand | 1 µM | remaining binding | 100%
CCN(CC)CCNC(=O)c1c(C)[nH]c(/C=C2\C(=O)Nc3ccc(Cl)cc32)c1C | enzyme activity | inhibitor | – | 0.5 µM | remaining activity | 46.7%
CNCc1ccccc1-c1csc([C@H](C)Nc2nc(C)nc3cc(OC)c(OC)cc23)c1 | cell-free assay | – | competition with immobilised ligand | 1 µM | remaining binding | 91%
C[C@@H]1CCN(C(=O)CC#N)C[C@@H]1N(C)c1ncnc2[nH]ccc12 | enzyme activity | inhibitor | – | 0.5 µM | remaining activity | 101%
O=C(O)c1cc(-c2ccc(C3CCNCC3)cc2)c2ccc(-c3ccc(C(F)(F)F)cc3)cc2c1 | cell-free assay | – | competition with immobilised ligand | 1 µM | remaining binding | 100%
O=c1c2ccccc2[nH]c(=S)n1CCN1CCC(=C(c2ccc(F)cc2)c2ccc(F)cc2)CC1 | enzyme activity | inhibitor | – | 0.5 µM | remaining activity | 100%
CCOC(=O)c1cc2cc(-c3cc(C(=O)NCc4ccc(C(=O)O)cc4)nn3C)ccc2[nH]1 | cell-free assay | – | competition with immobilised ligand | 0.1 µM | remaining binding | 100%
CCN1/C(=C/C(C)=O)Sc2ccc(OC)cc21 | enzyme activity | – | – | 0.5 µM | remaining activity | 60.1%
O=C(Nc1cnn(-c2csc(C(=O)NC3COC3)c2)c1)Nc1ccccc1Cl | enzyme activity | inhibitor | – | 5 µM | remaining activity | 89.6%
